Results as given in ChEMBL document CHEMBL4052634, “Covalent inhibitors of LgtC: A blueprint for the discovery of non-substrate-like inhibitors for bacterial glycosyltransferases” (Bioorg Med Chem, 2017).
Active and inactive are the calls of the source.

How the values were obtained:
Neisseria meningitidis [1] = assay: Inhibition of Neisseria meningitidis alpha-1,4-galactosyltransferase at 25 to 50 uM using lactose as substrate preincubated for 10 mins in presence of UDP-Gal followed by substrate addition measured after 20 mins
How it was run: (§1)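 LgtC pre-incubated 10 min at 30 °C with inhibitor (DMSO, 10% final) and UDP-Gal 28 µM in 13 mM HEPES pH 7.0 with MnCl2 5 mM, CIP 10 U/mL, lysozyme 1 mg/mL, 0.01% Triton; lactose 2 mM then added, 20 min at 30 °C; malachite green absorbance at 620 nm converted via UDP calibration; triplicate.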

Neisseria meningitidis [2] = assay: Inhibition of Neisseria meningitidis alpha-1,4-galactosyltransferase at 25 to 100 uM using lactose as substrate preincubated for 10 mins in presence of UDP-Gal followed by substrate addition measured after 20 mins; how it was run: as §1
Neisseria meningitidis [3] = assay: Inhibition of Neisseria meningitidis alpha-1,4-galactosyltransferase assessed as enzyme activity at 100 uM using beta-lactose as substrate preincubated for 10 mins in presence of UDP-Gal donor followed by substrate addition incubated for 20 mins measured before diafiltration by colorimetric analysis (reference value: 84%)
How it was run: (§2)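 DTT-activated LgtC pre-incubated with inhibitor (100 µM) or DMSO plus UDP-Gal 28 µM, 10 min at 30 °C; lactose 2 mM added, 20 min at 30 °C. Activity measured in samples taken before, and after diafiltration (10 kDa cut-off, 4 °C, two 50 min spins with one HEPES pH 7.0 wash), under standard conditions (2 mM lactose, 28 µM UDP-Gal, 20 min, 30 °C), malachite green readout.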

[4] = biological target: Intestinal-type alkaline phosphatase (Bos taurus) (UniProt P19111); assay: Inhibition of calf intestinal alkaline […] at 0.1 to 100 uM using UDP as substrate after 20 mins by malachite green dye-based assay
Neisseria meningitidis [5] = assay: Inhibition of Neisseria meningitidis alpha-1,4-galactosyltransferase at 0.1 to 100 uM using lactose as substrate after 20 mins in presence of UDP-Gal and measured in presence of varying acceptor concentration by malachite green dye-based assay
How it was run: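 Activated LgtC with inhibitor (0.1-100 µM), UDP-Gal 28 µM, lactose varied 2-50 mM, MnCl2 5 mM, CIP 10 U/ml, lysozyme 1 mg/ml, 0.01% Triton in 13 mM HEPES pH 7.0, no pre-incubation; 20 min at 30 °C, donor turnover 20-50%; malachite green detection of UDP; triplicate.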

Neisseria meningitidis [6] = assay: Binding affinity to Neisseria meningitidis alpha-1,4-galactosyltransferase assessed as covalent adduct formation at 100 uM after 20 mins by mass spectrometric analysis
How it was run: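 LgtC stock without DTT activation, diluted in 13 mM HEPES pH 7.0, incubated with inhibitor (100 or 50 µM, added in DMSO; 10% final DMSO) for 20 min at 30 °C; samples injected directly for electrospray MS to detect protein-inhibitor adducts.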

Bos taurus = species: Bos taurus; assay: Inhibition of bovine beta-1,4-galactosyltransferase at 100 uM using GLcNAc as substrate in presence of UDP-Gal measured after 20 mins by malachite green dye-based assay
[7] = biological target: T1, Galactoside alpha-(1,2)-fucosyltransferase 2 (Homo sapiens) (UniProt Q10981); assay: Inhibition of human fucosyltransferase2 at 150 uM using alpha-lactose as substrate in presence of GDP-Fuc measured after 20 mins by malachite green dye-based assay
T1 sequence (whole entry): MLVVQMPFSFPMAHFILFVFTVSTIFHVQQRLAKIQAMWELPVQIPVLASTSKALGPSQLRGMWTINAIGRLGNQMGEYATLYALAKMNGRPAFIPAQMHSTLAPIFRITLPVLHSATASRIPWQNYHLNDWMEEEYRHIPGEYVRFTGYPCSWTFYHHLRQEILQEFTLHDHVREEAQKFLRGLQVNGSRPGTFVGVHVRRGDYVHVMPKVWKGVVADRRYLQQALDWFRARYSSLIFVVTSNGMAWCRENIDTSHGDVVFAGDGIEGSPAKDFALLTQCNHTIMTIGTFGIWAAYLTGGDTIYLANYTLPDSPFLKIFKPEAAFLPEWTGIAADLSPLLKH

Pasteurella multocida = assay: Inhibition of Pasteurella multocida alpha-2,3-sialyltransferase at 150 uM using beta-lactose as substrate in presence of CMP-Neu5Ac measured after 20 mins by malachite green dye-based assay
Neisseria meningitidis [8] = assay: Inhibition of Neisseria meningitidis alpha-1,4-galactosyltransferase assessed as enzyme activity at 100 uM using beta-lactose as substrate in presence of UDP-Gal donor/lactose acceptor incubated for 20 mins measured after diafiltration by colorimetric analysis (reference value: 85 %); how it was run: as §2
Neisseria meningitidis [9] = assay: Inhibition of Neisseria meningitidis alpha-1,4-galactosyltransferase C246S mutant expressed in Escherichia coli BL21(DE3) at 100 uM using lactose as substrate in presence of UDP-Gal measured after 20 min by malachite green dye-based assay
How it was run: (§3)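 Mutant LgtC (His-tag purified, Superdex 200), DTT-activated (10 mM, 1:1, 30 min, 30 °C), no pre-incubation with inhibitor. Final: 2 mM lactose, 28 µM UDP-Gal, 5 mM MnCl2, phosphatase CIP 10 U/mL, lysozyme 1 mg/mL, 0.01% Triton, 13 mM HEPES pH 7.0, 10% DMSO; 20 min, 30 °C. UDP read at 620 nm vs UDP calibration, background-corrected; triplicate.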

[10] = Inhibition of Neisseria meningitidis alpha-1,4-galactosyltransferase using lactose as substrate in presence of UDP-Gal measured after 20 min by malachite green dye-based assay
How it was run: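 Recombinant LgtC, pre-activated with DTT (10 mM, 1:1, 30 min, 30 °C). Reaction contained MnCl2 5 mM, CIP 10 U/mL, lysozyme 1 mg/mL, Triton 0.01%, 13 mM HEPES pH 7.0, lactose 2 mM, inhibitor 0.1–100 µM (10% DMSO final), UDP-Gal 28 µM. No pre-incubation; 20 min at 30 °C. Released phosphate read by malachite green at 620 nm against a UDP calibration curve. Turnover adjusted to 20–50%. IC50 from sigmoidal fit of background-corrected % activity; at least triplicate.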

[11] = Binding affinity to L-lysine assessed as adduct formation at 0.06 mmol by 1H NMR analysis
How it was run: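 Lysine (0.06 mmol in D2O) mixed with inhibitor (0.06 mmol) in d6-DMSO in an NMR tube by shaking; 1H-NMR spectra at 400 MHz, 298 K, taken at time points over 0-190 min.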

[12] = Binding affinity to L-serine assessed as covalent adduct formation at 0.06 mmol by 1H NMR analysis
How it was run: (§4)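 Amino acid (0.06 mmol; cysteine in d6-DMSO, serine in D2O) added to inhibitor (0.06 mmol) in d6-DMSO in an NMR tube, mixed by shaking; 1H-NMR (400 MHz) recorded at 298 K at time points from 0-190 min to follow adduct formation.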

Neisseria meningitidis [13] = assay: Inhibition of Neisseria meningitidis alpha-1,4-galactosyltransferase C246A mutant expressed in Escherichia coli BL21(DE3) at 100 uM using lactose as substrate in presence of UDP-Gal measured after 20 min by malachite green dye-based assay; how it was run: as §3
Neisseria meningitidis [14] = assay: Competitive inhibition of Neisseria meningitidis alpha-1,4-galactosyltransferase at 1 to 5 uM using lactose as substrate measured after 20 mins in presence of fixed concentration of UDP-Gal donor and varying concentration of lactose acceptor by Dixon/Cornish-Bowden plot analysis
How it was run: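 Acceptor kinetics using standard protocol without pre-incubation: DTT-activated LgtC, UDP-Gal fixed at 100 µM, inhibitor 1, 2, 3, 4, 5 µM, lactose 5, 15, 25 mM, with 5 mM MnCl2, CIP 10 U/ml, lysozyme 1 mg/ml, 0.01% Triton, 13 mM HEPES pH 7.0, 10% DMSO; 20 min at 30 °C, donor turnover <10%; UDP released read by malachite green.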

[15] = Binding affinity to L-cysteine assessed as covalent adduct formation at 0.06 mmol by 1H NMR analysis; settings: TDE = time-dependent effect; how it was run: as §4

Chain of Intestinal-type alkaline phosphatase (Bos taurus) (P19111 20-506 limits assumed): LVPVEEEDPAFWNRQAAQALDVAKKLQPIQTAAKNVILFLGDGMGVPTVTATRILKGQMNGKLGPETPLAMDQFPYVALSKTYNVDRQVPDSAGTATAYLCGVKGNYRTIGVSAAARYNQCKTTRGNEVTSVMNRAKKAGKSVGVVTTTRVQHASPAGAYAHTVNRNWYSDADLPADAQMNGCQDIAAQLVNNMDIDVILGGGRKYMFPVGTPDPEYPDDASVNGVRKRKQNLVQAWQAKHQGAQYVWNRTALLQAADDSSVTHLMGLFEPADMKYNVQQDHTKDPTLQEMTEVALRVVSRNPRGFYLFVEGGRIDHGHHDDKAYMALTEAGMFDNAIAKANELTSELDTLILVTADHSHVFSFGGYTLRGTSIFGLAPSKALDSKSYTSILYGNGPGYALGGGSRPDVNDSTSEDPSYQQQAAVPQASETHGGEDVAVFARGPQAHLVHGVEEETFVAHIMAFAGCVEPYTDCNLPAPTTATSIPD

| SMILES | inhibition (Neisseria meningitidis [1]) | inhibition (Neisseria meningitidis [2]) | inhibition (Neisseria meningitidis [3]) [%] | inhibition [4] | inhibition (Neisseria meningitidis [5]) | Activity (Neisseria meningitidis [6]) | inhibition (Bos taurus) | inhibition [7] | inhibition (Pasteurella multocida) | inhibition (Neisseria meningitidis [8]) [%] | inhibition (Neisseria meningitidis [9]) | IC50 [10] [µM] | Activity [11] | Activity [12] | inhibition (Neisseria meningitidis [13]) | inhibition (Neisseria meningitidis [14]) | Activity [15] |
| --- | --- | --- | --- | --- | --- | --- | --- | --- | --- | --- | --- | --- | --- | --- | --- | --- | --- |
| COc1ccc(/C=C2\SC(=S)N(c3ccccc3)C2=O)cc1Br | inactive | inactive | – | – | – | – | – | – | – | – | – | – | – | – | – | – | – |
| CC1=NN(c2ccccc2)C(=O)/C1=C\c1ccccc1C(F)(F)F | – | – | 30 | inactive | inactive | Active | inactive | inactive | inactive | 23 | Active | 27 | inactive | inactive | inactive | Active | Tde |
| Cc1nn(-c2ccccc2)c(O)c1Cc1ccccc1C(F)(F)F | – | inactive | – | – | – | – | – | – | – | – | – | – | – | – | – | – | – |
